Source: ChEMBL document CHEMBL1938286, “A concise synthesis of viscolin, and its anti-inflammatory effects through the suppression of iNOS, COX-2, ERK phosphorylation and proinflammatory cytokines expressions” (Eur J Med Chem, 2012)
Active and inactive are the calls of the source. The calls are words filed in the database; no cut-off is given here.

How the values were obtained:
Mus musculus [1] = test: Antiinflammatory activity in ICR mouse assessed as inhibition of carrageenan-induced hind paw edema at 10 mg/kg, ip; format: functional, organism-based; parameters: dose 10 mg/kg
Mus musculus [2] = test: Antiinflammatory activity in ICR mouse assessed as decrease in carrageenan-induced MDA level at 10 mg/kg, ip measured after 5 hrs; format: functional, organism-based; parameters: dose 10 mg/kg
Summary of the method: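 Male ICR mice (n = 6 per group) were dosed 30 min before intraplantar carrageenan. MDA in the edematous paw tissue was determined at the 5th hr after carrageenan.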

Mus musculus [3] = test: Antiinflammatory activity in ICR mouse assessed as decrease in carrageenan-induced serum NO level at 10 mg/kg, ip measured after 5 hrs; format: functional, organism-based; parameters: dose 10 mg/kg
Summary of the method: (§1)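 Male ICR mice (18–25 g, n = 6 per group). Carrageenan was injected intraplantar into the paw, with drug given 30 min beforehand. Serum was collected at the 5th hr. Nitrite was measured colorimetrically by Griess reaction, and TNF-α by commercial ELISA. Data are mean ± SEM.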

Mus musculus [4] = test: Antiinflammatory activity in ICR mouse assessed as decrease in carrageenan-induced serum TNFalpha level at 10 mg/kg, ip measured after 5 hrs; format: functional, organism-based; parameters: dose 10 mg/kg; summary of the method: as §1
Mus musculus [5] = test: Antioxidant activity in carrageenan-stimulated ICR mouse assessed as increase in CAT activity at 10 mg/kg, ip measured after 5 hrs; format: functional; conditions: route intraperitoneal
Summary of the method: (§2)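 Male ICR mice (n = 6 per group) received the drug 30 min before intraplantar carrageenan, and paw tissue was taken at the 5th hr. Total SOD was measured by inhibition of cytochrome c reduction, CAT by Aebi's method, and cytosolic GPx by Paglia–Valentine. Activities are in U/mg protein, given as mean ± SEM.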

Mus musculus [6] = test: Antioxidant activity in carrageenan-stimulated ICR mouse assessed as increase in SOD activity at 10 mg/kg, ip measured after 5 hrs; format: functional; conditions: route intraperitoneal; summary of the method: as §2
Mus musculus [7] = test: Antioxidant activity in carrageenan-stimulated ICR mouse assessed as increase in GPx activity at 10 mg/kg, ip measured after 5 hrs; format: functional; conditions: route intraperitoneal; summary of the method: as §2
Mus musculus [8] = test: Down regulation of COX-2 protein expression in carrageenan-stimulated ICR mouse at 10 mg/kg, ip measured after 5 hrs by Western blot analysis; format: functional; conditions: route intraperitoneal
Summary of the method: (§3)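 Male ICR mice (18–25 g, n = 6 per group) received intraplantar carrageenan. Paw tissue was taken 5 h after carrageenan. Lysates were made in RIPA buffer and 30 µg protein run on SDS-PAGE/PVDF immunoblot with ECL detection. Band intensities were quantified relative to the carrageenan-alone group across three independent experiments.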

Mus musculus [9] = test: Down regulation of iNOS protein expression in carrageenan-stimulated ICR mouse at 10 mg/kg, ip measured after 5 hrs by Western blot analysis; format: functional; conditions: route intraperitoneal; summary of the method: as §3
Mus musculus [10] = test: Antiinflammatory activity in carrageenan-stimulated ICR mouse assessed as decrease in neutrophil number at 8 mg/kg, ip measured after 5 hrs; format: functional, organism-based; parameters: dose 8 mg/kg
Summary of the method: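 Male ICR mice were dosed 30 min before intraplantar carrageenan, and paw biopsies were taken 5 h later. Tissue was fixed in Dietric solution for 1 week at room temperature, dehydrated in graded ethanol and paraffin-embedded. 7-thickness sections were stained with hematoxylin–eosin or Van Gieson and examined by light microscopy.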

Mus musculus [11] = test: Antiinflammatory activity in carrageenan-stimulated ICR mouse assessed as reduction in iNOS immunoreactive cells at 8 mg/kg, ip measured after 5 hrs; format: functional, organism-based; parameters: dose 8 mg/kg
Mus musculus [12] = test: Antiinflammatory activity in carrageenan-stimulated ICR mouse assessed as reduction in COX2 immunoreactive cells at 8 mg/kg, ip measured after 5 hrs; format: functional, organism-based; parameters: dose 8 mg/kg
Mus musculus [13] = test: Antiinflammatory activity in ICR mouse assessed as inhibition of carrageenan-induced hind paw edema at 10 mg/kg, ip measured after 4 hrs; format: functional, organism-based; parameters: dose 10 mg/kg

Structure (SMILES): COc1ccc2c(c1)c(CC(=O)O)c(C)n2C(=O)c1ccc(Cl)cc1 [INDOMETHACIN]
- Activity (Mus musculus [1]): Active
- Activity (Mus musculus [2]): Active
- Activity (Mus musculus [3]): Active
- Activity (Mus musculus [4]): Active
- Activity (Mus musculus [5]): 4.65 U/mg
- Activity (Mus musculus [6]): 3.85 U/mg
- Activity (Mus musculus [7]): 10.45 U/mg
- Activity (Mus musculus [8]): 73.1%
- Activity (Mus musculus [9]): 69.1%
- Activity (Mus musculus [10]): Active
- Activity (Mus musculus [11]): Active
- Activity (Mus musculus [12]): Active
- Activity (Mus musculus [13]): Active
